The source of these data is ChEMBL document CHEMBL1145795, “Design, synthesis, and evaluation of analogues of 3,3,3-trifluoro-2-hydroxy-2-phenyl-propionamide as orally available general anesthetics” (J Med Chem, 2003).

pIC50: −log10 of the molar value. Active and inactive are the calls of the source. The rule behind the calls is not given here.

For assay [1], the species on record is Rattus norvegicus. Kind of assay: Compound was tested for anticonvulsant activity against maximal electroshock in rat. In kind it is functional. A digest of the protocol: (§1)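 NINDS ADD Phase II quantification with oral dosing. […] Therapeutic index is rotarod TD50 divided by the MES or scMET ED50.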
The species entered for assay [2] is Rattus norvegicus. Kind of assay: Compound was tested for anticonvulsant activity by measuring the therapeutic index by maximal electroshock in rat. Format: functional. A digest of the protocol:
as §1
For orientation: Protection in the maximal electroshock model is a classic sign of anticonvulsant action.

Assay [3] relates to Rattus norvegicus. Kind of assay: Compound was tested for anticonvulsant activity against subcutaneous metrazole in rat. In kind it is functional. The settings on record: sc. A digest of the protocol:
as §1

The species entered for assay [4] is Rattus norvegicus. Kind of assay: Compound was tested for anticonvulsant activity using rotarod method in rat. In kind it is functional. The method, boiled down: as §1
(In general: The rotarod test checks motor coordination on a turning rod.)

Assay [5] concerns Rattus norvegicus. Kind of assay: Compound was tested for minimum alveolar concentration in rat at dose 60 mg/kg administered intraperitoneally. In kind it is functional. The following applies: route intraperitoneal. A digest of the protocol: (§2)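 Rats were isoflurane-induced, intubated and ventilated, with femoral arterial and venous lines and normothermia. Baseline MAC was taken by tail clamp for 1 min, stepping isoflurane by 0.1% with 12–15 min equilibration. MAC was the midpoint between movement and no movement. The compound (60 mg/kg) was sonicated in 3 mL peanut oil and given ip. MAC was redetermined at 30 min and 1 h. Blood pressure was recorded; values are given as mean ± SEM.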

Assay [6] relates to Rattus norvegicus. The experiment in a line: Compound was tested for blood pressure in rat at dose 60 mg/kg administered intraperitoneally. In kind it is functional. The settings on record: route intraperitoneal. The method, boiled down: as §2
For assay [7], the target named is T1, Sodium channel protein type 4 subunit alpha (Homo sapiens, UniProt P35499). Kind of assay: Inhibition of sodium channels through phasic blockade. In kind it is functional.
For assay [8], the target named is T1, Sodium channel protein type 4 subunit alpha. Kind of assay: Inhibition of sodium channels through tonic blockade. Format: functional.
For assay [9], the system named is Rattus norvegicus. Kind of assay: Compound was tested for isoflurane minimum alveolar concentration in rat at dose 60 mg/kg administered intraperitoneally. Format: functional. The following applies: route intraperitoneal. The method, boiled down: as §2
Assay [10] has as its system Mus musculus. Kind of assay: Compound was tested for anticonvulsant activity using rotarod method at dose 100 mg/kg in time 4 hr in mice administered subcutaneously. The settings on record: route subcutaneous. In kind it is functional. The method, boiled down: (§3)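 NINDS ADD rotarod neurotoxicity screen in mice at 0.5 h and 4 h post-dose. The score is inability to grasp the rotating rod; loss of righting reflex after falling was also noted.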

The test system of assay [11] is Mus musculus. The experiment in a line: Compound was tested for anticonvulsant activity against subcutaneous metrazole at dose 30 mg/kg in time 4 hr in mice administered subcutaneously. In kind it is functional. The method, boiled down: (§4)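 Run by the NINDS ADD program in mice, challenged with maximal electroshock or subcutaneous metrazol at 0.5 h and 4 h after dosing. Protection is scored per animal (e.g. […], 5 for scMet at 100 mg/kg).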

Assay [12] relates to Mus musculus. The experiment in a line: Compound was tested for anticonvulsant activity against maximal electroshock at dose 30 mg/kg in time 0.5 hr in mice administered subcutaneously. Format: functional. The settings on record: route subcutaneous. A digest of the protocol:
as §4

Assay [13] has as its system Rattus norvegicus. The experiment in a line: Compound was tested for anticonvulsant activity by measuring the therapeutic index by subcutaneous metrazole in rat. Format: functional. A digest of the protocol: as §1
Assay [14] deals with Mus musculus. Kind of assay: Compound was tested for anticonvulsant activity against subcutaneous metrazole at dose 300 mg/kg in time 4 hr in mice administered subcutaneously. Format: functional. The method, boiled down: as §4
Assay [15] has as its system Mus musculus. The experiment in a line: Compound was tested for anticonvulsant activity using rotarod method at dose 100 mg/kg in time 0.5 hr in mice administered subcutaneously. The following applies: route subcutaneous. Format: functional. The method, boiled down: as §3
Assay [16] has as its system HEK293. The experiment in a line: Effect on HEK293 cells co-expressing voltage-gated Na+ channel rNav 1.3 and beta-3 at 100 uM; NE=No effect. Format: functional, cell-based. The method, boiled down: (§5)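 rNaV1.3 coexpressed with β3 in HEK293 cells (and Xenopus oocytes), exposed to 10 µM or 100 µM and assessed for Na+ channel block.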
Assay [17] concerns the target Gamma-aminobutyric acid receptor subunit gamma-1 (Rattus norvegicus) (UniProt P23574). Kind of assay: Enhanced 10 uM GABA-A receptor currents in rat hippocampal neurons; NE=no effect. Format: functional, tissue-based. The following applies: Hippocampus. A digest of the protocol:
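Peak current is expressed as percent of the GABA-alone control. Concentration–response was fitted to a four-parameter logistic; values are given as mean ± SEM.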

The test system of assay [18] is Mus musculus. The experiment in a line: Compound was tested for anticonvulsant activity against subcutaneous metrazole at dose 300 mg/kg in time 0.5 hr in mice administered subcutaneously. In kind it is functional. A digest of the protocol:
as §4

The test system of assay [19] is Mus musculus. Kind of assay: Compound was tested for anticonvulsant activity against maximal electroshock at dose 30 mg/kg in time 4 hr in mice administered subcutaneously. The settings on record: route subcutaneous. In kind it is functional. A digest of the protocol:
as §4

Assay [20] relates to HEK293. The experiment in a line: Inhibition of rat TASK-1 and TASK-3-leak K+ channels expressed in HEK293 cells at 100 uM; NE denotes no effects. In kind it is functional, cell-based.
Assay [21] relates to Mus musculus. The experiment in a line: Compound was tested for anticonvulsant activity against subcutaneous metrazole at dose 100 mg/kg in time 4 hr in mice administered subcutaneously. In kind it is functional. The method, boiled down:
as §4

Assay [22] has as its system Mus musculus. Kind of assay: Compound was tested for anticonvulsant activity using rotarod method at dose 300 mg/kg in time 0.5 hr in mice administered subcutaneously. The settings on record: route subcutaneous. In kind it is functional. The method, boiled down: as §3
For assay [23], the target named is Protein kinase C (PKC) (Homo sapiens) (UniProt O94806+P41743+P17252+P05129+Q05655+P05771+Q05513+Q02156+P24723+Q15139+Q04759). The experiment in a line: Inhibition of protein kinase C at 100 uM; NE=no effect. In kind it is protein assay.
Assay [24] has as its system HEK293. The experiment in a line: Effect on HEK293 cells co-expressing voltage-gated Na+ channel rNav 1.3 and beta-3 at 10 uM; NE=No effect. In kind it is functional, cell-based. The method, boiled down:
as §5

In assay [25] the test system is Mus musculus. Kind of assay: Compound was tested for anticonvulsant activity against subcutaneous metrazole at dose 30 mg/kg in time 0.5 hr in mice administered subcutaneously. In kind it is functional. The method, boiled down: as §4
Assay [26] relates to Mus musculus. The experiment in a line: Compound was tested for anticonvulsant activity against subcutaneous metrazole at dose 100 mg/kg in time 0.5 hr in mice administered subcutaneously. Format: functional. The method, boiled down: as §4
Assay [27] has as its system Mus musculus. Kind of assay: Compound was tested for anticonvulsant activity against maximal electroshock at dose 300 mg/kg in time 0.5 hr in mice administered subcutaneously. Format: functional. The settings on record: route subcutaneous. The method, boiled down:
as §4

Assay [28] concerns Mus musculus. Kind of assay: Compound was tested for anticonvulsant activity against maximal electroshock at dose 100 mg/kg in time 0.5 hr in mice administered subcutaneously. Format: functional. The settings on record: route subcutaneous. The method, boiled down: as §4
Assay [29] relates to Mus musculus. Kind of assay: Compound was tested for anticonvulsant activity against maximal electroshock at dose 300 mg/kg in time 4 hr in mice administered subcutaneously. In kind it is functional. The settings on record: route subcutaneous. The method, boiled down: as §4
Assay [30] relates to Mus musculus. The experiment in a line: Compound was tested for anticonvulsant activity against maximal electroshock at dose 100 mg/kg in time 4 hr in mice administered subcutaneously. The settings on record: route subcutaneous. Format: functional. The method, boiled down: as §4
Assay [31] concerns Mus musculus. The experiment in a line: Compound was tested for anticonvulsant activity using rotarod method at dose 300 mg/kg in time 4 hr in mice administered subcutaneously. The settings on record: route subcutaneous. In kind it is functional. A digest of the protocol: as §3

T1 sequence (P35499 whole entry): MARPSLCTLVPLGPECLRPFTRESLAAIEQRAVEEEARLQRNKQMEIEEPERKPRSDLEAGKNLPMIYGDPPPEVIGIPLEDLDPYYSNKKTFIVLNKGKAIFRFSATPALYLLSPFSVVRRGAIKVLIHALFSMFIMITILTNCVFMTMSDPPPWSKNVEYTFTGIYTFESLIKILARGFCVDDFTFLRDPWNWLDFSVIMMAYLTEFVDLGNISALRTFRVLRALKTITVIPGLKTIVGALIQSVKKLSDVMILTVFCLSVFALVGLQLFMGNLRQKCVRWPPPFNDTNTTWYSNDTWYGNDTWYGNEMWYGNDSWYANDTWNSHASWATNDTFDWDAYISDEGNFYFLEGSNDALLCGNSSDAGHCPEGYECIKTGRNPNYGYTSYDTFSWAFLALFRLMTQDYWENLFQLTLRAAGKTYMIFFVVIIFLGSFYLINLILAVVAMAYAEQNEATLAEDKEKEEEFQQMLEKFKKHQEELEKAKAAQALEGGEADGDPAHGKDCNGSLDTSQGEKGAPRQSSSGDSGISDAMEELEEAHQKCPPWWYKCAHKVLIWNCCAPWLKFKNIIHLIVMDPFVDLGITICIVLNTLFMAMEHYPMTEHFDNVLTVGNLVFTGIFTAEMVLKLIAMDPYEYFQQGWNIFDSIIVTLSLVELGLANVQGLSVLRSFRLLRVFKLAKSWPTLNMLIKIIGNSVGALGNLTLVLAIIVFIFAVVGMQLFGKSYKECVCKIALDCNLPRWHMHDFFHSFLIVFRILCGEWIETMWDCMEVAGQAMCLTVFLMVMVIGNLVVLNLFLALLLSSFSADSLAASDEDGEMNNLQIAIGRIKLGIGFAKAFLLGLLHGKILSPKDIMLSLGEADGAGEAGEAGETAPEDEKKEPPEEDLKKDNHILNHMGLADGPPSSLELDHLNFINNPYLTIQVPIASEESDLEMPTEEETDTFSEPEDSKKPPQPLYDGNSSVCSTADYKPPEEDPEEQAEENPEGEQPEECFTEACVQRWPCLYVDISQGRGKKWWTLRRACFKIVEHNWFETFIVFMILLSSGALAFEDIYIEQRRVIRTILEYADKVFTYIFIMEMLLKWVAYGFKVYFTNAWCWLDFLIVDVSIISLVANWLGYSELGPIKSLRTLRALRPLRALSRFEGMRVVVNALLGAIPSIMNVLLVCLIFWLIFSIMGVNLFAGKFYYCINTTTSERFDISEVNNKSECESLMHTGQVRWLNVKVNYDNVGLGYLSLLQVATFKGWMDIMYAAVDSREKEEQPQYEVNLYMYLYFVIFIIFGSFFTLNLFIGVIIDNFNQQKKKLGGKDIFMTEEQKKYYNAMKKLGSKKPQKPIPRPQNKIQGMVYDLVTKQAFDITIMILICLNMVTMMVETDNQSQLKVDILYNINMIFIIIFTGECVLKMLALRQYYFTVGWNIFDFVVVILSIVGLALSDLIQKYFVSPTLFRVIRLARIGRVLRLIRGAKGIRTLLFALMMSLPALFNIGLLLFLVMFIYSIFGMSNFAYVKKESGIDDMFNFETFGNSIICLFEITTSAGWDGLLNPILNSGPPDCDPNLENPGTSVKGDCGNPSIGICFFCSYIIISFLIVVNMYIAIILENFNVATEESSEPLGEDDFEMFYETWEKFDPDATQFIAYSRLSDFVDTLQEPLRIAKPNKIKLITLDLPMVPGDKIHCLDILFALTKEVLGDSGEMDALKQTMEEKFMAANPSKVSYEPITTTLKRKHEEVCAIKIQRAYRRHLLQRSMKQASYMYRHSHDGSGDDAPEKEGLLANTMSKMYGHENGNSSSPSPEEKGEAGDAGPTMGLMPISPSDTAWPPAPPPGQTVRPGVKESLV
Gamma-aminobutyric acid receptor subunit gamma-1 (Rattus norvegicus), sequence (P23574 whole entry): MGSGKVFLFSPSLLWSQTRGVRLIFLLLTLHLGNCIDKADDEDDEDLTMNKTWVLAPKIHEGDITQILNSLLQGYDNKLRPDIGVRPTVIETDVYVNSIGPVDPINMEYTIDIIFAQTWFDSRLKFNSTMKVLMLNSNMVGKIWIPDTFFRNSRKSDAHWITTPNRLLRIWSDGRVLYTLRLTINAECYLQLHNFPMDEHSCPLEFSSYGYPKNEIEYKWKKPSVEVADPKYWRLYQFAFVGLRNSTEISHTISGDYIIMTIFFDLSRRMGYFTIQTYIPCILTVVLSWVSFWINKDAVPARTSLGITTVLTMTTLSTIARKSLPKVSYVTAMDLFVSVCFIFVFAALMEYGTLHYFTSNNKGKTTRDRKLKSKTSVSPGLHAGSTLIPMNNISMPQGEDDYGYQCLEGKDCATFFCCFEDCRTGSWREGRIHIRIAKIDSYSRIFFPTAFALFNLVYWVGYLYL

The term ED50 denotes the dose at which the effect has come halfway, by size or by number of responders. High values mean a need for a large dose, low ones an effect at a small dose. On to `O=C1NC(=O)C(c2ccccc2)(c2ccccc2)N1` [PHENYTOIN], for which the values for the ED50 in the assay filed under Rattus norvegicus [1], in the assay on Rattus norvegicus [3] and in the assay listed under Rattus norvegicus [4] were 9.5 mg/kg, above 300 mg/kg and 66 mg/kg, respectively. This compound also displayed a T.I. in the assay listed under Rattus norvegicus [2] of 6.9.

`O=C1Nc2ccccc2C1(O)C(F)(F)F` (stereo not given): the MAC reduction in the assay with Rattus norvegicus [5] was -4.3%. In the assay on Rattus norvegicus [6], this compound had a Mean blood pressure of 113 mmHg.

Take `CC(O)(C(N)=O)c1ccccc1` (stereo not given) [ATROLACTAMIDE]: the MAC reduction in the assay on Rattus norvegicus [5] turned out to be 0%. The Mean blood pressure with Rattus norvegicus [6] amounted to 127 mmHg.

In general, pIC50 refers to −log10 of the IC50, conventionally taken in molar units. Higher therefore signals a small IC50. Turning to `CNC1(c2ccccc2Cl)CCCCC1=O` (stereo not given) [KETAMINE], the pIC50 was 2.64 in [7] and 3.10 in [8].

Turning to `NC(=O)C(O)(CC(F)(F)F)c1ccccc1` (stereo not given), in the assay with Rattus norvegicus [5], the MAC reduction is on record as -11%. The Mean blood pressure in the assay on Rattus norvegicus [6] came out at 107 mmHg.

`NC(=O)C(O)(Cc1ccccc1)C(F)(F)F` (stereo not given): the MAC reduction in the assay on Rattus norvegicus [5] is given as 0%. Besides, the Mean blood pressure with Rattus norvegicus [6] came out at 111 mmHg.

`CN1C(=O)C(O)(C(F)(F)F)c2ccccc21` (stereo not given): the MAC reduction in the assay with Rattus norvegicus [5] is listed as -4.4%. For the same compound, the Mean blood pressure with Rattus norvegicus [6] turned out to be 112 mmHg.

As for `NCC(O)(c1ccccc1)C(F)(F)F` (stereo not given), the MAC reduction with Rattus norvegicus [5] is on record as -6.5%. In addition, in the assay with Rattus norvegicus [6], the Mean blood pressure is 116 mmHg.

For the compound `NC(=O)C(O)(c1ccccc1)C(F)(F)F` (stereo not given), the Volume reduction in the assay on Rattus norvegicus [9] is 34%. For the same compound, the Protection in the assay on Mus musculus [10] is reported as 2; with Mus musculus [11], 0; with Mus musculus [12], 0; in the assay with Mus musculus [14] it was 1; in the assay with Mus musculus [15] it was 4; in the assay on Mus musculus [18], 1. For the same compound, the Protection with Mus musculus [19] is reported as 0; in the assay with Mus musculus [21], 0; with Mus musculus [22], 4; in the assay on Mus musculus [25], 0; in the assay with Mus musculus [26], 5; in the assay with Mus musculus [27], 1. Moreover, the Protection with Mus musculus [28] came to 3; in the assay with Mus musculus [29], 1; with Mus musculus [30], 3; in the assay with Mus musculus [31], 2. Besides, the values for the T.I. in the assay on Rattus norvegicus [13] and in the assay filed under Rattus norvegicus [2] were 2.6 and 10, respectively. Moreover, the MAC reduction with Rattus norvegicus [5] is reported as -34%. The outcome (in the assay with HEK293 [16]; in the assay with HEK293 [16] (Xenopus sp.); in assay [17]; in the assay on HEK293 [20]; in assay [23]; in the assay with HEK293 [24]) was inactive. Besides, in the assay with HEK293 [24] (Xenopus sp.), the outcome was inactive. Besides, the ED50 worked out at 9.9 mg/kg in the assay filed under Rattus norvegicus [1], 39 mg/kg in the assay on Rattus norvegicus [3] and 100 mg/kg in the assay filed under Rattus norvegicus [4]. Also, in the assay with Rattus norvegicus [6], the Mean blood pressure is listed as 119 mmHg.

For `O=C(O)C(O)(c1ccccc1)C(F)(F)F` (stereo not given), the MAC reduction in the assay on Rattus norvegicus [5] is -9.1%. For the same compound, in the assay with Rattus norvegicus [6], the Mean blood pressure is 116 mmHg.

Turning to `NC(=O)C(OCc1ccccc1)(c1ccccc1)C(F)(F)F` (stereo not given), the MAC reduction with Rattus norvegicus [5] is listed as -4.4%. In the assay on Rattus norvegicus [6], the Mean blood pressure amounted to 121 mmHg.

Turning to `NC(=O)C(O)(c1ccccc1)C(F)(F)Cl` (stereo not given), in the assay on Rattus norvegicus [5], the MAC reduction was -43%. This compound also displayed a Mean blood pressure in the assay with Rattus norvegicus [6] of 81 mmHg.
